Data as given in ChEMBL document CHEMBL3046628, “Synthesis and herbicidal activity of 2-cyano-3-substituted-pyridinemethylaminoacrylates” (J Agric Food Chem, 2003).

Experiments:
Zea mays = experiment: Phytotoxicity against Zea mays (maize) at 750 g/ha; format: organism-based; settings: in vivo
Brassica napus [1] = experiment: Post-emergence herbicidal activity against Brassica napus (oilseed rape) at 75 g/ha applied through spraying after first true leaf expanded; format: functional
In short: (§1)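 Seeds sown in 6 cm diameter plastic boxes containing artificial mixed soil. Amaranthus retroflexus seed was reproduced outdoors and stored at room temperature. Alfalfa and rape seed came from a crop institute.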

Brassica napus [2] = experiment: Post-emergence herbicidal activity against Brassica napus (oilseed rape) at 300 g/ha applied through spraying after first true leaf expanded; format: functional; in short: as §1
Brassica napus [3] = experiment: Post-emergence herbicidal activity against Brassica napus (oilseed rape) at 1500 g/ha applied through spraying after first true leaf expanded; format: functional; in short: as §1
Amaranthus retroflexus [4] = experiment: Post-emergence herbicidal activity against Amaranthus retroflexus at 75 g/ha applied through spraying after first true leaf expanded; format: functional; in short: as §1
Amaranthus retroflexus [5] = experiment: Post-emergence herbicidal activity against Amaranthus retroflexus at 300 g/ha applied through spraying after first true leaf expanded; format: functional; in short: as §1
Amaranthus retroflexus [6] = experiment: Post-emergence herbicidal activity against Amaranthus retroflexus at 1500 g/ha applied through spraying after first true leaf expanded; format: functional; in short: as §1
Medicago sativa [7] = experiment: Post-emergence herbicidal activity against Medicago sativa (alfalfa) at 75 g/ha applied through spraying after first true leaf expanded; format: functional; in short: as §1
Medicago sativa [8] = experiment: Post-emergence herbicidal activity against Medicago sativa (alfalfa) at 300 g/ha applied through spraying after first true leaf expanded; format: functional; in short: as §1
Medicago sativa [9] = experiment: Post-emergence herbicidal activity against Medicago sativa (alfalfa) at 1500 g/ha applied through spraying after first true leaf expanded; format: functional; in short: as §1
Brassica napus [10] = experiment: Post-emergence herbicidal activity against Brassica napus (oilseed rape) at 1.5 kg/ha applied through spraying after first true leaf expanded; format: functional; in short: as §1
Amaranthus retroflexus [11] = experiment: Post-emergence herbicidal activity against Amaranthus retroflexus at 1.5 kg/ha applied through spraying after first true leaf expanded; format: functional; in short: as §1
Medicago sativa [12] = experiment: Post-emergence herbicidal activity against Medicago sativa (alfalfa) at 1.5 kg/ha applied through spraying after first true leaf expanded; format: functional; in short: as §1
Medicago sativa [13] = experiment: Herbicidal activity against Medicago sativa (alfalfa); format: functional
Medicago sativa [14] = experiment: Herbicidal activity against Medicago sativa (alfalfa) at 37.50 g/ha; format: functional
Medicago sativa [15] = experiment: Herbicidal activity against Medicago sativa (alfalfa) at 18.75 g/ha; format: functional
Medicago sativa [16] = experiment: Herbicidal activity against Medicago sativa (alfalfa) at 75 g/ha; format: functional
Medicago sativa [17] = experiment: Herbicidal activity against Medicago sativa (alfalfa) at 150 g/ha; format: functional
Brassica napus [18] = experiment: Pre-emergence herbicidal activity against Brassica napus (oilseed rape) at 1.5 kg/ha applied through spraying immediately after seed plantings; format: functional; in short: as §1
Amaranthus retroflexus [19] = experiment: Pre-emergence herbicidal activity against Amaranthus retroflexus at 1.5 kg/ha applied through spraying immediately after seed plantings; format: functional; in short: as §1
Medicago sativa [20] = experiment: Pre-emergence herbicidal activity against Medicago sativa (alfalfa) at 1.5 kg/ha applied through spraying immediately after seed plantings; format: functional; in short: as §1

SMILES | Activity (Zea mays) | Activity (Brassica napus [10]) | Activity (Amaranthus retroflexus [11]) | Activity (Medicago sativa [12]) | Activity (Brassica napus [18]) | Activity (Amaranthus retroflexus [19]) | Activity (Medicago sativa [20]) | also measured
CCOCCOC(=O)/C(C#N)=C(/NCc1ccc(Cl)nc1)SC | Non-toxic | 80.6% | 100% | 75% |  |  |  | Activity (Brassica napus [1]): 36.8%; Activity (Brassica napus [2]): 100%; Activity (Brassica napus [3]): 100%; Activity (Amaranthus retroflexus [4]): 52.3%; Activity (Amaranthus retroflexus [5]): 96.2%; Activity (Amaranthus retroflexus [6]): 100%; Activity (Medicago sativa [7]): 36.3%; Activity (Medicago sativa [8]): 57.5%; Activity (Medicago sativa [9]): 76.2%; ED50 (Medicago sativa [13]): 4.35 g/ha; ED90 (Medicago sativa [13]): 39.3 g/ha; Activity (Medicago sativa [14]): 88.9%; Activity (Medicago sativa [15]): 80.6%; Activity (Medicago sativa [16]): 95.3%; Activity (Medicago sativa [17]): 98.1%
CCOCCOC(=O)/C(C#N)=C(/NCc1ccc(Cl)cc1)SC |  |  |  |  |  |  |  | ED50 (Medicago sativa [13]): 8.85 g/ha; ED90 (Medicago sativa [13]): 193.95 g/ha; Activity (Medicago sativa [14]): 76.9%; Activity (Medicago sativa [15]): 59.3%; Activity (Medicago sativa [16]): 80.6%; Activity (Medicago sativa [17]): 87%
CCOCCOC(=O)/C(C#N)=C(/NCc1ccc(Cl)cc1)C(C)C |  | 96.5% | 93.9% | 28.1% | 0% | 52.2% | 0% | 
CCCOc1ccc(CN/C(C)=C(/C#N)C(=O)OCCOCC)cn1 | Non-toxic | 17% | 31% | 34.2% | 0% | 23.4% | 17.8% | 
CCOCCOC(=O)/C(C#N)=C(/C)NCc1ccc(OC)nc1 | Non-toxic | 69% | 100% | 64% | 92.5% | 100% | 57.1% | 
CCOCCOC(=O)/C(C#N)=C\NCc1ccc(Cl)nc1 | Non-toxic | 7.3% | 18.3% | 15.8% | 21.8% | 12.2% | 14.8% | 
CCOCCOC(=O)/C(C#N)=C(/C)NCc1ccc(Cl)nc1 | Non-toxic | 100% | 100% | 100% | 100% | 93% | 66.4% | Activity (Brassica napus [1]): 14.6%; Activity (Brassica napus [3]): 100%; Activity (Amaranthus retroflexus [4]): 18.3%; Activity (Amaranthus retroflexus [6]): 100%; Activity (Medicago sativa [7]): 0%; Activity (Medicago sativa [9]): 100%
CCOCCOC(=O)/C(C#N)=C(/CC)NCc1ccc(Cl)nc1 | Non-toxic | 100% | 100% | 83.7% | 75% | 71.4% | 71.4% | Activity (Brassica napus [1]): 94.1%; Activity (Brassica napus [2]): 98.4%; Activity (Brassica napus [3]): 100%; Activity (Amaranthus retroflexus [4]): 88.4%; Activity (Amaranthus retroflexus [5]): 100%; Activity (Amaranthus retroflexus [6]): 100%; Activity (Medicago sativa [7]): 45.3%; Activity (Medicago sativa [8]): 62.8%; Activity (Medicago sativa [9]): 83.7%
CCOCCOC(=O)/C(C#N)=C(\NCc1ccc(Cl)nc1)C(C)C | Non-toxic | 100% | 93.9% | 65.9% | 95.5% | 97.8% | 23% | Activity (Brassica napus [1]): 89.4%; Activity (Brassica napus [2]): 100%; Activity (Brassica napus [3]): 100%; Activity (Amaranthus retroflexus [4]): 72.1%; Activity (Amaranthus retroflexus [5]): 93%; Activity (Amaranthus retroflexus [6]): 100%; Activity (Medicago sativa [7]): 14%; Activity (Medicago sativa [8]): 45.3%; Activity (Medicago sativa [9]): 75.6%
CCCCOc1ccc(CN/C(=C(/C#N)C(=O)OCCOCC)C(C)C)cn1 | Non-toxic | 100% | 100% | 41% | 6.3% | 10.1% | 0% | 
CCCOc1ccc(CN/C(=C(/C#N)C(=O)OCCOCC)C(C)C)cn1 | Non-toxic | 100% | 100% | 75.9% | 30.7% | 30.4% | 14.8% | 
CCOCCOC(=O)/C(C#N)=C(\NCc1ccc(OCC)nc1)C(C)C | Non-toxic | 100% | 100% | 45.8% | 54.8% | 50.7% | 10.1% | 
CCOCCOC(=O)/C(C#N)=C(\NCc1ccc(OC)nc1)C(C)C | Non-toxic | 100% | 100% | 53% | 100% | 71% | 32.9% | 
CCOc1ccc(CN/C(SC)=C(\C#N)C(=O)OCCOC)cn1 | Non-toxic | 84.5% | 70% | 55.3% | 5.1% | 31.3% | 0% | 
COCCOC(=O)/C(C#N)=C(/NCc1ccc(OC)nc1)SC | Non-toxic | 90.1% | 90% | 72.3% | 48.8% | 50% | 10% | 
COCCOC(=O)/C(C#N)=C(/NCc1cccnc1)SC | Non-toxic | 6.4% | 0% | 15.9% | 9.1% | 0% | 0% | 
CCCOc1ccc(CN/C(SC)=C(\C#N)C(=O)OCCOCC)cn1 | Non-toxic | 96.8% | 93.8% | 0% | 16.3% | 0% | 0% | 
CCOCCOC(=O)/C(C#N)=C(/NCc1ccc(OCC)nc1)SC | Non-toxic | 100% | 100% | 91.5% | 22% | 37.5% | 0% | 
CCOCCOC(=O)/C(C#N)=C(/NCc1ccc(OC)nc1)SC | Non-toxic | 100% | 100% | 80.9% | 68.3% | 56.3% | 36.4% | 
COC(=O)COC(=O)/C(C#N)=C(/NCc1ccc(Cl)nc1)SC | Non-toxic | 0% | 0% | 4.8% | 0% | 0% | 0% | 
CS/C(NCc1ccc(Cl)nc1)=C(/C#N)C(=O)N1CCOCC1 | Non-toxic | 99.4% | 100% | 75% | 0% | 0% | 0% | Activity (Brassica napus [1]): 0%; Activity (Brassica napus [2]): 0%; Activity (Brassica napus [3]): 99.4%; Activity (Amaranthus retroflexus [4]): 0%; Activity (Amaranthus retroflexus [5]): 25%; Activity (Amaranthus retroflexus [6]): 100%; Activity (Medicago sativa [7]): 0%; Activity (Medicago sativa [8]): 9.7%; Activity (Medicago sativa [9]): 75%
CS/C(NCc1ccc(Cl)nc1)=C(/C#N)C(=O)OCC1CCCO1 (centres undefined) | Non-toxic | 100% | 98.8% | 64% | 54.2% | 14.3% | 16.7% | Activity (Brassica napus [1]): 94.7%; Activity (Brassica napus [2]): 97.3%; Activity (Brassica napus [3]): 100%; Activity (Amaranthus retroflexus [4]): 79.1%; Activity (Amaranthus retroflexus [5]): 88.4%; Activity (Amaranthus retroflexus [6]): 98.8%; Activity (Medicago sativa [7]): 41.9%; Activity (Medicago sativa [8]): 52.3%; Activity (Medicago sativa [9]): 64%
C=CCOC(=O)/C(C#N)=C(/NCc1ccc(Cl)nc1)SCC | Non-toxic | 100% | 100% | 98.8% | 0% | 0% | 0% | 
C=CCOC(=O)/C(C#N)=C(/NCc1ccc(Cl)nc1)SC | Non-toxic | 91.7% | 100% | 100% | 0% | 0% | 0% | Activity (Brassica napus [1]): 33.3%; Activity (Brassica napus [2]): 82.7%; Activity (Brassica napus [3]): 91.7%; Activity (Amaranthus retroflexus [4]): 22.2%; Activity (Amaranthus retroflexus [5]): 61.6%; Activity (Amaranthus retroflexus [6]): 100%; Activity (Medicago sativa [7]): 15.9%; Activity (Medicago sativa [8]): 56.1%; Activity (Medicago sativa [9]): 100%
